Experimental data from ChEMBL document CHEMBL5360562 (Eur J Med Chem, 2023).
Converted amounts (≈) assume the structure as drawn.

Legend:
Acinetobacter baumannii [1] = experiment: Potentiation of Clarithromycin antibacterial activity against Acinetobacter baumannii AB5075 assessed as clarithromycin MIC at 5 uM incubated for 16 hrs by broth microdilution method; assay type: functional
Acinetobacter baumannii [2] = experiment: Antibacterial activity against Acinetobacter baumannii AB5075 assessed as reduction in bacterial growth incubated for 16 hrs by broth microdilution method; assay type: functional
Acinetobacter baumannii [3] = experiment: Potentiation of Clarithromycin antibacterial activity against Acinetobacter baumannii AB5075 assessed as clarithromycin MIC at 7.5 uM incubated for 16 hrs by broth microdilution method; assay type: functional
Acinetobacter baumannii [4] = experiment: Potentiation of Clarithromycin antibacterial activity against Acinetobacter baumannii AB5075 assessed as fold reduction in clarithromycin MIC at 5 uM incubated for 16 hrs by broth microdilution method; assay type: functional
Summary of the method: (§1)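 Checkerboard-style potentiation by broth microdilution. 6 h day cultures in CAMHB diluted to 5×10^5 CFU/mL. Adjuvant added from 10 mM DMSO stock at fixed concentration throughout. […] Controls: antibiotic alone, adjuvant alone, media only. Incubated stationary at 37 °C for 16 h. MIC is lowest concentration with no visible growth; fold reduction taken against the antibiotic-alone lane.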

Acinetobacter baumannii [5] = experiment: Potentiation of Clarithromycin antibacterial activity against Acinetobacter baumannii AB5075 assessed as fold reduction in clarithromycin MIC at 30 uM incubated for 16 hrs by broth microdilution method; assay type: functional; summary of the method: as §1
[6] = Metabolic stability in human liver microsomes assessed as parent compound remaining in presence of NADPH measured at 1 hr by UV-UPLC analysis; assay type: ADME, Microsome
[7] = Therapeutic index, ratio of IC50 for antiproliferative against human HepG2 cells assessed as reduction in cell viability to MIC for potentiation of Clarithromycin antibacterial activity against Acinetobacter baumannii […] assessed as clarithromycin MIC; assay type: toxicity, cell-based; conditions: read-out: TI
Acinetobacter baumannii [8] = experiment: Potentiation of Clarithromycin antibacterial activity against Acinetobacter baumannii AB5075 assessed as clarithromycin MIC at 30 uM incubated for 16 hrs by broth microdilution method; assay type: functional
[9] = Stability of compound in human plasma assessed as parent compound remaining measured at 4 hrs; assay type: ADME, cell-free
Summary of the method: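 Compound at 20 μM final in human plasma (from 10 mM DMSO stock), 37 °C; aliquots at 0, 30, 60, 120, 240 min quenched in internal standard in 1:1 ACN/MeOH, centrifuged, supernatant analysed by UPLC-MRM. Peak-area ratio to internal standard expressed as % parent remaining relative to 0 min; half-life calculated.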

Acinetobacter baumannii [10] = experiment: Potentiation of Clarithromycin antibacterial activity against Acinetobacter baumannii AB5075 assessed as fold reduction in clarithromycin MIC at 7.5 uM incubated for 16 hrs by broth microdilution method; assay type: functional; summary of the method: as §1
[11] = Antiproliferative against human HepG2 cells assessed as reduction in cell viability incubated for 24 hrs by XTT assay; assay type: toxicity, cell-based
Acinetobacter baumannii [12] = experiment: Potentiation of Clarithromycin antibacterial activity against Acinetobacter baumannii AB5075 assessed as reduction in clarithromycin MIC at 20 uM incubated for 16 hrs by broth microdilution method; assay type: functional; conditions: for MIC: Acinetobacter baumannii, AB5075
Acinetobacter baumannii [13] = experiment: Potentiation of Clarithromycin antibacterial activity against Acinetobacter baumannii AB5075 assessed as clarithromycin MIC at 2.5 uM incubated for 16 hrs by broth microdilution method; assay type: functional
Acinetobacter baumannii [14] = experiment: Potentiation of Clarithromycin antibacterial activity against Acinetobacter baumannii AB5075 assessed as fold reduction in clarithromycin MIC at 10 uM incubated for 16 hrs by broth microdilution method; assay type: functional; summary of the method: as §1
Acinetobacter baumannii [15] = experiment: Potentiation of Clarithromycin antibacterial activity against Acinetobacter baumannii AB5075 assessed as clarithromycin MIC at 10 uM incubated for 16 hrs by broth microdilution method; assay type: functional
Acinetobacter baumannii [16] = experiment: Potentiation of Azithromycin antibacterial activity against Acinetobacter baumannii AB5075 assessed as azithromycin MIC at 10 uM incubated for 16 hrs by broth microdilution method; assay type: functional
Acinetobacter baumannii [17] = experiment: Potentiation of rifampicin antibacterial activity against Acinetobacter baumannii AB5075 assessed as rifampicin MIC at 30 uM incubated for 16 hrs by broth microdilution method; assay type: functional
Acinetobacter baumannii [18] = experiment: Potentiation of erythromycin antibacterial activity against Acinetobacter baumannii AB5075 assessed as erythromycin MIC at 10 uM incubated for 16 hrs by broth microdilution method; assay type: functional
Acinetobacter baumannii [19] = experiment: Potentiation of rifampicin antibacterial activity against Acinetobacter baumannii AB5075 assessed as rifampicin MIC at 10 uM incubated for 16 hrs by broth microdilution method; assay type: functional
Acinetobacter baumannii [20] = experiment: Potentiation of Azithromycin antibacterial activity against Acinetobacter baumannii AB5075 assessed as azithromycin MIC at 30 uM incubated for 16 hrs by broth microdilution method; assay type: functional
Acinetobacter baumannii [21] = experiment: Potentiation of Azithromycin antibacterial activity against Acinetobacter baumannii AB5075 assessed as azithromycin MIC at 20 uM incubated for 16 hrs by broth microdilution method; assay type: functional
Acinetobacter baumannii [22] = experiment: Potentiation of rifampicin antibacterial activity against Acinetobacter baumannii AB5075 assessed as rifampicin MIC at 7.5 uM incubated for 16 hrs by broth microdilution method; assay type: functional
Summary of the method: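 A. baumannii AB5075 6 h day cultures in CAMHB subcultured to 5×10^5 CFU/mL; adjuvant added from 10 mM DMSO stock at fixed concentration, then rifampicin (DMSO) twofold serially diluted in adjuvant-containing broth. Antibiotic-alone and adjuvant-alone control lanes.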

Acinetobacter baumannii [23] = experiment: Potentiation of rifampicin antibacterial activity against Acinetobacter baumannii AB5075 assessed as rifampicin MIC at 20 uM incubated for 16 hrs by broth microdilution method; assay type: functional
Acinetobacter baumannii [24] = experiment: Potentiation of erythromycin antibacterial activity against Acinetobacter baumannii AB5075 assessed as erythromycin MIC at 30 uM incubated for 16 hrs by broth microdilution method; assay type: functional
Acinetobacter baumannii [25] = experiment: Potentiation of erythromycin antibacterial activity against Acinetobacter baumannii AB5075 assessed as erythromycin MIC at 20 uM incubated for 16 hrs by broth microdilution method; assay type: functional

Nc1nc(-c2ccc(NC(=O)c3ccc(Cl)c(Cl)c3)cc2F)c[nH]1
MIC (Acinetobacter baumannii [1]): 8 µg/mL
MIC (Acinetobacter baumannii [2]): > 200 µM
MIC (Acinetobacter baumannii [3]): 1 µg/mL
fold change (FC) (Acinetobacter baumannii [4]): 4
fold change (FC) (Acinetobacter baumannii [5]): 64
Stability [6]: 57%
selectivity ratio [7]: 2.3
MIC (Acinetobacter baumannii [8]): 0.5 µg/mL
Stability [9]: > 95%
fold change (FC) (Acinetobacter baumannii [10]): 32
IC50 at 24 h [11]: 6.8 µg/mL (≈ 18.6 µM)

Cl.Cl.Nc1nc(-c2cc(F)cc(NC(=O)Nc3ccc(-c4c[nH]c(N)n4)c(F)c3)c2)c[nH]1
MIC (Acinetobacter baumannii [1]): 1 µg/mL
fold change (FC) (Acinetobacter baumannii [12]): 256
MIC (Acinetobacter baumannii [12]): 0.125 µg/mL
MIC (Acinetobacter baumannii [2]): > 200 µM
MIC (Acinetobacter baumannii [13]): 32 µg/mL
MIC (Acinetobacter baumannii [3]): 0.25 µg/mL
fold change (FC) (Acinetobacter baumannii [5]): >=512
MIC (Acinetobacter baumannii [8]): ≤ 0.062 µg/mL
fold change (FC) (Acinetobacter baumannii [10]): 128

Cl.Cl.Nc1nc(-c2ccc(F)c(NC(=O)Nc3cc(-c4c[nH]c(N)n4)ccc3F)c2)c[nH]1
MIC (Acinetobacter baumannii [2]): > 200 µM
fold change (FC) (Acinetobacter baumannii [5]): 1
MIC (Acinetobacter baumannii [8]): 32 µg/mL

Cl.Cl.Nc1nc(-c2ccc(F)c(NC(=O)Nc3ccc(-c4c[nH]c(N)n4)c(F)c3)c2)c[nH]1
MIC (Acinetobacter baumannii [2]): > 200 µM
fold change (FC) (Acinetobacter baumannii [5]): 4
MIC (Acinetobacter baumannii [8]): 8 µg/mL

Cl.Cl.Nc1nc(-c2cccc(NC(=O)Nc3cc(F)cc(-c4c[nH]c(N)n4)c3)c2)c[nH]1
MIC (Acinetobacter baumannii [1]): 16 µg/mL
fold change (FC) (Acinetobacter baumannii [12]): >=512
MIC (Acinetobacter baumannii [12]): ≤ 0.062 µg/mL
MIC (Acinetobacter baumannii [2]): > 200 µM
fold change (FC) (Acinetobacter baumannii [14]): 64
MIC (Acinetobacter baumannii [15]): 0.5 µg/mL
MIC (Acinetobacter baumannii [3]): 1 µg/mL
fold change (FC) (Acinetobacter baumannii [4]): 2
fold change (FC) (Acinetobacter baumannii [5]): >=512
MIC (Acinetobacter baumannii [8]): ≤ 0.062 µg/mL
fold change (FC) (Acinetobacter baumannii [10]): 32

COc1cc(-c2c[nH]c(N)n2)ccc1NC(=O)Nc1ccc(-c2c[nH]c(N)n2)cc1OC.Cl.Cl
MIC (Acinetobacter baumannii [2]): 200 µM
fold change (FC) (Acinetobacter baumannii [5]): 4
MIC (Acinetobacter baumannii [8]): 8 µg/mL

Cl.Cl.Nc1nc(-c2ccc(NC(=O)Nc3ccc(-c4c[nH]c(N)n4)c(F)c3)cc2)c[nH]1
fold change (FC) (Acinetobacter baumannii [12]): 64
MIC (Acinetobacter baumannii [12]): 0.5 µg/mL
MIC (Acinetobacter baumannii [2]): > 200 µM
fold change (FC) (Acinetobacter baumannii [14]): 32
MIC (Acinetobacter baumannii [15]): 1 µg/mL
MIC (Acinetobacter baumannii [3]): 2 µg/mL
fold change (FC) (Acinetobacter baumannii [5]): >=512
MIC (Acinetobacter baumannii [8]): ≤ 0.062 µg/mL
fold change (FC) (Acinetobacter baumannii [10]): 16

Nc1nc(-c2cccc(NC(=O)Nc3cccc(-c4c[nH]c(N)n4)c3)c2)c[nH]1
MIC (Acinetobacter baumannii [1]): 4 µg/mL
MIC (Acinetobacter baumannii [16]): 4 µg/mL
MIC (Acinetobacter baumannii [17]): 0.003 µg/mL
MIC (Acinetobacter baumannii [2]): 200 µM (≈ 74.9 µg/mL)
MIC (Acinetobacter baumannii [18]): 4 µg/mL
MIC (Acinetobacter baumannii [19]): 0.125 µg/mL
MIC (Acinetobacter baumannii [20]): 0.5 µg/mL
fold change (FC) (Acinetobacter baumannii [14]): 64
MIC (Acinetobacter baumannii [15]): 0.5 µg/mL
MIC (Acinetobacter baumannii [3]): 1 µg/mL
fold change (FC) (Acinetobacter baumannii [4]): 8
MIC (Acinetobacter baumannii [21]): 0.5 µg/mL
fold change (FC) (Acinetobacter baumannii [5]): >=512
MIC (Acinetobacter baumannii [22]): 1 µg/mL
Stability [6]: 93%
MIC (Acinetobacter baumannii [23]): 0.015 µg/mL
MIC (Acinetobacter baumannii [24]): 0.25 µg/mL
selectivity ratio [7]: 113
MIC (Acinetobacter baumannii [8]): ≤ 0.062 µg/mL
Stability [9]: 88%
fold change (FC) (Acinetobacter baumannii [10]): 32
MIC (Acinetobacter baumannii [25]): 0.5 µg/mL
IC50 at 24 h [11]: 380 µg/mL (≈ 1010 µM)

Cl.Cl.Nc1nc(-c2ccc(NC(=O)Nc3ccc(-c4c[nH]c(N)n4)c(C(F)(F)F)c3)cc2C(F)(F)F)c[nH]1
MIC (Acinetobacter baumannii [2]): > 200 µM
fold change (FC) (Acinetobacter baumannii [5]): 16
MIC (Acinetobacter baumannii [8]): 2 µg/mL

Cl.Cl.Nc1nc(-c2cccc(NC(=O)Nc3cccc(-c4c[nH]c(N)n4)c3F)c2F)c[nH]1
fold change (FC) (Acinetobacter baumannii [12]): 64
MIC (Acinetobacter baumannii [12]): 0.5 µg/mL
MIC (Acinetobacter baumannii [2]): > 200 µM
fold change (FC) (Acinetobacter baumannii [14]): 32
MIC (Acinetobacter baumannii [15]): 1 µg/mL
MIC (Acinetobacter baumannii [3]): 2 µg/mL
fold change (FC) (Acinetobacter baumannii [5]): 128
MIC (Acinetobacter baumannii [8]): 0.25 µg/mL
fold change (FC) (Acinetobacter baumannii [10]): 16

Cl.Cl.Nc1nc(-c2ccc(NC(=O)Nc3ccc(-c4c[nH]c(N)n4)c(Cl)c3)cc2Cl)c[nH]1
MIC (Acinetobacter baumannii [2]): > 200 µM
fold change (FC) (Acinetobacter baumannii [5]): 1
MIC (Acinetobacter baumannii [8]): 32 µg/mL

Cc1cc(-c2c[nH]c(N)n2)ccc1NC(=O)Nc1ccc(-c2c[nH]c(N)n2)cc1C.Cl.Cl
MIC (Acinetobacter baumannii [2]): > 200 µM
fold change (FC) (Acinetobacter baumannii [5]): 1
MIC (Acinetobacter baumannii [8]): 32 µg/mL

Nc1nc(-c2ccc(NC(=O)Nc3cccc(-c4c[nH]c(N)n4)c3)cc2)c[nH]1
MIC (Acinetobacter baumannii [16]): 16 µg/mL
MIC (Acinetobacter baumannii [17]): 0.031 µg/mL
MIC (Acinetobacter baumannii [2]): > 200 µM
MIC (Acinetobacter baumannii [18]): 16 µg/mL
MIC (Acinetobacter baumannii [19]): 2 µg/mL
MIC (Acinetobacter baumannii [20]): 1 µg/mL
MIC (Acinetobacter baumannii [15]): 16 µg/mL
MIC (Acinetobacter baumannii [21]): 4 µg/mL
fold change (FC) (Acinetobacter baumannii [5]): 256
MIC (Acinetobacter baumannii [23]): 0.25 µg/mL
MIC (Acinetobacter baumannii [24]): 1 µg/mL
MIC (Acinetobacter baumannii [8]): 0.125 µg/mL
MIC (Acinetobacter baumannii [25]): 2 µg/mL

Cl.Cl.Nc1nc(-c2cc(NC(=O)Nc3ccc(F)c(-c4c[nH]c(N)n4)c3)ccc2F)c[nH]1
MIC (Acinetobacter baumannii [1]): 2 µg/mL
fold change (FC) (Acinetobacter baumannii [12]): 128
MIC (Acinetobacter baumannii [12]): 0.25 µg/mL
MIC (Acinetobacter baumannii [2]): > 200 µM
fold change (FC) (Acinetobacter baumannii [14]): 64
MIC (Acinetobacter baumannii [15]): 0.5 µg/mL
MIC (Acinetobacter baumannii [3]): 1 µg/mL
fold change (FC) (Acinetobacter baumannii [4]): 16
fold change (FC) (Acinetobacter baumannii [5]): 256
MIC (Acinetobacter baumannii [8]): 0.125 µg/mL
fold change (FC) (Acinetobacter baumannii [10]): 32

Cl.Cl.Nc1nc(-c2ccc(NC(=O)Nc3ccc(F)c(-c4c[nH]c(N)n4)c3)cc2F)c[nH]1
fold change (FC) (Acinetobacter baumannii [12]): 8
MIC (Acinetobacter baumannii [12]): 4 µg/mL
MIC (Acinetobacter baumannii [2]): > 200 µM
fold change (FC) (Acinetobacter baumannii [5]): 64
MIC (Acinetobacter baumannii [8]): 0.5 µg/mL

Cl.Cl.Nc1nc(-c2ccc(NC(=O)Nc3ccc(-c4c[nH]c(N)n4)cc3F)c(F)c2)c[nH]1
MIC (Acinetobacter baumannii [2]): > 200 µM
fold change (FC) (Acinetobacter baumannii [5]): 8
MIC (Acinetobacter baumannii [8]): 4 µg/mL
